Experimental data: ChEMBL document CHEMBL5104200, “Discovery and Biological Characterization of PRMT5:MEP50 Protein-Protein Interaction Inhibitors” (J Med Chem, 2022)
Active and inactive are the calls of the source. The calls are words filed in the database; no cut-off is given here.

Experiments:
[1] = target: T1, PRMT5/MEP50 complex (Homo sapiens) (UniProt O14744+Q9BQA1); experiment: Inhibition of PRMT5/MEP50 (unknown origin) protein-protein interaction expressed in COS-1 cells at 10 uM incubated for 18 hrs by BiFC screening analysis relative to control; format: cell-based
How it was run: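 Transfected COS-1 cells (VN-PRMT5, VC-MEP50, NLS-CFP) treated at 10 µM or DMSO six hours after transfection; imaged 24 h after transfection. Per-cell YFP:CFP mean intensity ratio normalized to DMSO gives BiFC efficiency; inhibition = 100% minus efficiency. Single biological replicate screen.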

[2] = target: T1, PRMT5/MEP50 complex (Homo sapiens); experiment: Inhibition of PRMT/MEP50 (unknown origin) protein-protein interaction expressed in COS-1 cells incubated for 18 hrs by BiFC screening analysis; format: cell-based; conditions: DDE = dose-dependent effect
How it was run: (§1)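 COS-1 seeded 50,000 cells/well, co-transfected with Myc-VN155-PRMT5, HA-VC-MEP50 and FLAG-NLS-CFP. After 24 h transfection, treated 18 h at 0.5 µM or 0.25 µM (separate screens), then imaged (YFP, CFP). Per-cell YFP:CFP ratio normalized to DMSO gives BiFC efficiency; % inhibition = 100% − efficiency. Single biological replicate screens.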

[3] = target: T1, PRMT5/MEP50 complex (Homo sapiens); experiment: Inhibition of PRMT5/MEP50 (unknown origin) protein-protein interaction expressed in COS-1 cells at 0.25 uM incubated for 18 hrs by BiFC screening analysis relative to control; format: cell-based; how it was run: as §1
LNCaP [4] = experiment: Induction of cell death in human LNCaP cells incubated for 72 hrs by MTT assay; format: functional, cell-based
How it was run: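 LNCaP seeded 7,000 cells/well, attached 24 h, then given an 11-point dilution series plus DMSO control (constant 0.25% DMSO) for 72 h at 37 °C, 5% CO2. MTT at 0.5 mg/mL in complete RPMI for 4 h, then dissolved in DMSO and read at 570 nm. IC50 from regression curve; mean of three biological replicates.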

COS-1 = experiment: Induction of cell death in African green monkey COS-1 cells at 10 uM; format: functional, cell-based; conditions: Chlorocebus aethiops
[5] = target: T1, PRMT5/MEP50 complex (Homo sapiens); experiment: Inhibition of PRMT5/MEP50 protein-protein interaction in human LNCaP cells assessed as reduction in TGF-beta signalling after 72 hrs
[6] = target: T1, PRMT5/MEP50 complex (Homo sapiens); experiment: Inhibition of PRMT5 /MEP50 protein-protein interaction in human LNCaP cells assessed as increase in IVL gene expression at 500 nM after 72 hrs by RT-qPCR analysis
A549 = experiment: Cytotoxicity against human A549 cells after 72 hrs by MTT assay; format: functional, cell-based; conditions: A549, 72 h
LNCaP [7] = experiment: Upregulation of RB1 gene expression in human LNCaP cells at 500 nM after 72 hrs by RT-qPCR analysis; format: functional, cell-based
How it was run: (§2)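 LNCaP seeded in 6 or 10 cm dishes, attached 24 h, treated 500 nM or DMSO for 72 h. RNA by Trizol, integrity checked on agarose gel. RT-qPCR in technical triplicate, CT normalized to GAPDH; three biological replicates, Student's t-test.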

[8] = target: T1, PRMT5/MEP50 complex (Homo sapiens); experiment: Inhibition of PRMT5 /MEP50 protein-protein interaction in human LNCaP cells assessed as reduction in H4R3me2 level after 72 hrs by densitometry method; format: cell-based; conditions: DDE = dose-dependent effect
How it was run: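 LNCaP treated 72 h; lysed in RIPA with protease inhibitors, protein by Bradford, 20 µg loaded on 15% gel. Blotted with anti-H4R3 and anti-H4R3me2s, IRDye 800CW secondary, infrared imaging. H4R3me2s integrated intensity normalized to H4R3 versus DMSO; three biological replicates, t-test.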

LNCaP [9] = experiment: Upregulation of PTEN gene expression in human LNCaP cells at 500 nM after 72 hrs by RT-qPCR analysis; format: functional, cell-based; how it was run: as §2
[10] = target: T1, PRMT5/MEP50 complex (Homo sapiens); experiment: Inhibition of PRMT5/MEP50 (unknown origin) protein-protein interaction expressed in COS-1 cells at 250 to 500 nM incubated for 18 hrs by BiFC screening analysis relative to control; format: cell-based; conditions: dose 250-500 nM; how it was run: as §1
[11] = target: T1, PRMT5/MEP50 complex (Homo sapiens); experiment: Inhibition of PRMT5 /MEP50 protein-protein interaction in human LNCaP cells at 500 nM incubated for 24 hrs by co-immunoprecipitation method; format: cell-based
How it was run: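 LNCaP treated 500 nM or DMSO for 24 h, lysed 1 h at 4 °C in Tris pH 7.4/NaCl/EDTA/Triton buffer with protease inhibitors. 1 mg/mL lysate immunoprecipitated overnight with anti-PRMT5, anti-MEP50 or rabbit IgG on protein A beads. Blots probed for PRMT5 and MEP50; signal normalized to 0.4% input.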

For Cn1cc(C(=O)NCC2CCN(C(=O)c3nc(-c4ccccc4)n4c3CCCCC4)CC2)cn1, the inhibition [1] was 24%.

c1ccc(-n2cnc3ccccc32)cc1 showed an inhibition [1] of 24%.

In the case of Cc1noc(C)c1COc1cccc(C(=O)NNC(=O)c2ccc3ccccc3n2)c1, the inhibition [2] is reported as “Dde”, the inhibition [3] is reported as 41% and the IC50 (LNCaP [4]) is reported as 1660 nM. For the same compound, the Activity (COS-1) was “Active”.

For CCCCC(=O)Nc1sc2c(c1C(=O)NC1CCS(=O)(=O)C1)CCC(C(C)(C)C)C2 (stereo not drawn), the inhibition [1] was 24%.

CCN(CC)c1ccc(/C=C2\S/C(=N/NC(=O)c3ccc(Cl)cc3Cl)NC2=O)cc1 showed an inhibition [1] of 24%.

For CCc1noc(C)c1COc1cccc(C(=O)NNC(=O)c2ccc3ccccc3n2)c1, the inhibition [5] was “Active”, the inhibition [6] was “Active” and the IC50 (A549) was 447 nM. The Activity (LNCaP [7]) was “Active”, the inhibition [8] was “Dde” and the Activity (LNCaP [9]) was “Active”. The IC50 (LNCaP [4]) was 430 nM, the Activity (LNCaP [4]; DDE = dose-dependent effect) was “Dde” and the inhibition [10] was “Active”. For the same compound, the inhibition [11] was 65.4%.
